From ChEMBL document CHEMBL4765368, “Structure guided design and synthesis of furyl thiazolidinedione derivatives as inhibitors of GLUT 1 and GLUT 4, and evaluation of their anti-leukemic potential” (Eur J Med Chem, 2020) come the findings set out here.

Each structure is given as a SMILES string. Activity calls are given as the source filed them. The rule behind the calls is not given here.

The target of test [1] is T1, Solute carrier family 2, facilitated glucose transporter member 5 (Homo sapiens) (UniProt P22732).
T1 sequence (whole entry): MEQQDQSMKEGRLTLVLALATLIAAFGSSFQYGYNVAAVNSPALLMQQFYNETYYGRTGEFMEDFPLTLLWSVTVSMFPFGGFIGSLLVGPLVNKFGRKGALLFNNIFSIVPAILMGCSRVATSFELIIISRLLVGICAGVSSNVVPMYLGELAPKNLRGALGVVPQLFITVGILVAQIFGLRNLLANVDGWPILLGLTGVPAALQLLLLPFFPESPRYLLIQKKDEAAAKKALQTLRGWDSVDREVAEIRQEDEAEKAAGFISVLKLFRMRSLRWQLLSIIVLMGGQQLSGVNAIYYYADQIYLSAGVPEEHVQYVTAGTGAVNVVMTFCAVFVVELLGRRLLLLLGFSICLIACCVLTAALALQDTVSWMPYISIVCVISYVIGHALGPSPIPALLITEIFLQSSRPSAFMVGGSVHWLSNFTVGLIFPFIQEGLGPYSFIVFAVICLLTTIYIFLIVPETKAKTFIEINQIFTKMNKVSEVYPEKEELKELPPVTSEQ
As to the kind of experiment: Inhibition of transport activity of human GLUT5 expressed in hexose transporter deficient VW4000 yeast cells assessed as reduction in transporter-mediated [14C]-fructose uptake into cells at 100 uM measured after 10 mins by scintillation counting method. The class given is cell-based. A digest of the protocol:
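The hxt0 yeast strain expressing one human GLUT was grown at 30 °C and resuspended in PBS pH 7.4 at OD600 ~10. Uptake was started with 14C-glucose at 5 mM final (GLUT1, GLUT4) or 14C-fructose at 10 mM final (GLUT5). It was quenched after 10 min with ice-cold 0.1 M KPi/0.1 M LiCl pH 5.5, filtered and counted by scintillation. Compound at 100 μM with 1% DMSO; DMSO control and phloretin 200 μM (GLUT1/4) or MSNBA 100 μM (GLUT5) as references. Triplicates.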

Test [2] addresses T2, Histone deacetylase 8 (Homo sapiens) (UniProt Q9BY41).
T2 sequence (whole entry): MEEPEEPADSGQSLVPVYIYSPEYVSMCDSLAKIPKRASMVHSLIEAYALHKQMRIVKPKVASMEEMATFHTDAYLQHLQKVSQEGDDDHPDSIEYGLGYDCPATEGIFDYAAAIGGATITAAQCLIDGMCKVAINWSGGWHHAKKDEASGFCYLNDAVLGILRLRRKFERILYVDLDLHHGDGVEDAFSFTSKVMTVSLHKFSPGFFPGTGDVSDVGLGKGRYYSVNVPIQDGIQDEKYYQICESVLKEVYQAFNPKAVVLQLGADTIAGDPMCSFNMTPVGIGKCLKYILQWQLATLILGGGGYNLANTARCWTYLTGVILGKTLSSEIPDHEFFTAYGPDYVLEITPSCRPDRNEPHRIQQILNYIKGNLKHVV
As to the kind of experiment: Inhibition of recombinant human His6/SUMO-tagged HDAC8 expressed in Escherichia coli (BL21) DE3 pLysS assessed as residual activity at 50 uM using Boc-Lys(trifluoroacetyl)-AMC as substrate preincubated for 60 mins followed by substrate addition and measured after 60 mins by fluorescence assay relative to control. The note with it: time 120.0 min. The gist of the method: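 20 μM Boc-Lys(trifluoroacetyl)-AMC was then added for 60 min at 30 °C, the reaction stopped with 1.7 μM SATFMK and developed with 0.4 mg/ml trypsin, and AMC fluorescence read at Ex 350/Em 450 nm. Triplicates; percent relative activity.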

In test [3] the target is Histone deacetylase 4 (Homo sapiens) (UniProt P56524). Put plainly: Inhibition of recombinant human N-terminal GST-tagged HDAC4 (627 to end residues) expressed in baculovirus infected Sf9 insect cells assessed as residual activity at 50 uM using Boc-Lys(trifluoroacetyl)-AMC as substrate preincubated for 60 mins followed by substrate addition and measured after 60 mins by fluorescence assay relative to control. The note with it: time 120.0 min.

In another test the test system is CCRF-CEM. As to the kind of experiment: Cytotoxicity against human CCRF-CEM cells assessed as reduction in cell viability measured after 48 hrs by Hoechst 33342/propidium iodide staining based imaging analysis. In kind it is functional. The gist of the method: (§1)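 Cells were seeded at 10,000 per well (HS-27 at 3,000) in 10% FBS RPMI (leukemic lines) or DMEM (MDA-MB-231, HS-27). Compound in DMSO (1% v/v final) at 0.5–100 µM for 48 h. Hoechst 33342 and PI were added 2 h before automated imaging; dead cells were co-stained. Quadruplicates. CC50 was taken by linear interpolation between the two concentrations nearest 50% death.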

Another test deals with K562. As to the kind of experiment: Cytotoxicity against human K562 cells assessed as reduction in cell viability measured after 48 hrs by Hoechst 33342/propidium iodide staining based imaging analysis. The class given is functional. A digest of the protocol:
as §1

Another test has as its system KCL-22. Put plainly: Cytotoxicity against human KCL-22 cells assessed as reduction in cell viability measured after 48 hrs by Hoechst 33342/propidium iodide staining based imaging analysis. In kind it is functional. The gist of the method: as §1

Sequence of Histone deacetylase 4 (Homo sapiens) (P56524 whole entry): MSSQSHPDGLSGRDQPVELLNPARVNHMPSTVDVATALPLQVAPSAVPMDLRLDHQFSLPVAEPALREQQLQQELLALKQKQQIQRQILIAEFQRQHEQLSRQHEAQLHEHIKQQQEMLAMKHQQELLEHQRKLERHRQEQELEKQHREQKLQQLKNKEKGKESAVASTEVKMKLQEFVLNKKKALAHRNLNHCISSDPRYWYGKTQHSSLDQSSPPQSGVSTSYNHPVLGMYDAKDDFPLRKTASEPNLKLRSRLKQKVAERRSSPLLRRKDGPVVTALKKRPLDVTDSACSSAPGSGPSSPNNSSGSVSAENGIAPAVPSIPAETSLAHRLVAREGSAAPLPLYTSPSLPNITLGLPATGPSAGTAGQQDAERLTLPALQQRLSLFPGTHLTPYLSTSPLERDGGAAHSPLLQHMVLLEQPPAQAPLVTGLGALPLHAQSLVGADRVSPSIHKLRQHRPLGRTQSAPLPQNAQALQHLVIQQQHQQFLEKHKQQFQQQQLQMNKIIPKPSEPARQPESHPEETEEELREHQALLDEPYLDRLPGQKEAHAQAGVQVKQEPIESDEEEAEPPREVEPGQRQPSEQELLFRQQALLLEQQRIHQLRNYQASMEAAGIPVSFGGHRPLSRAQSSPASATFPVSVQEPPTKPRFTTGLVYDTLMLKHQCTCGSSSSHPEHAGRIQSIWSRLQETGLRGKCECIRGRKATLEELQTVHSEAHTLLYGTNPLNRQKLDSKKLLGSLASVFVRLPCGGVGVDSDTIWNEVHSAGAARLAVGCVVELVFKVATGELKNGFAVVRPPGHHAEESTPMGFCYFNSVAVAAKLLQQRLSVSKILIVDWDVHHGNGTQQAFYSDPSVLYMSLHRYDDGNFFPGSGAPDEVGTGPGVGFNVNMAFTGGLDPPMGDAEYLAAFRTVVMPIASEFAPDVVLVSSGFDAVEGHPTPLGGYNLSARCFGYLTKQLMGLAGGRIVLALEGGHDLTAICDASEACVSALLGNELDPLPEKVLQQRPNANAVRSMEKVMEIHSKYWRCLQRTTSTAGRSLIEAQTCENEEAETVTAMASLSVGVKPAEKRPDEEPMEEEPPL

In the case of `O=C(CN1C(=O)S/C(=C/c2ccco2)C1=O)Nc1ccc(Br)cc1F`, the inhibition entry in test [1] was “inactive”. For the same compound, the Activity in test [2] and in test [3] was more than 50% in each case.
The term CC50 denotes the concentration giving 50% cytotoxicity. `Cc1ccc(NC(=O)CN2C(=O)S/C(=C/c3ccco3)C2=O)cc1`: the inhibition result in test [1] was “inactive”. Besides, the figures for the CC50 with CCRF-CEM, with K562 and in the test with KCL-22 were 102 µM, more than 100 µM and more than 100 µM, respectively. The Activity in test [2] and in test [3] was more than 50% in each case.
Turning to `COc1ccc(NC(=O)CN2C(=O)S/C(=C/c3ccco3)C2=O)cc1`, the inhibition result in test [1] is “inactive”. In addition, the Activity in test [2] and in test [3] was more than 50% each time.
As to `O=C(CN1C(=O)S/C(=C/c2ccco2)C1=O)Nc1cccc(F)c1`, the inhibition result in test [1] is “inactive”. For the same compound, the Activity in test [2] and in test [3] was more than 50% each time.
Regarding `Cc1ccc(NC(=O)CN2C(=O)S/C(=C/c3ccco3)C2=O)cc1Cl`, the inhibition entry in test [1] was “inactive”. Also, the Activity in test [2] and in test [3] was more than 50% in each case.
Take `O=C(CN1C(=O)S/C(=C/c2ccco2)C1=O)Nc1cc(C(F)(F)F)ccc1Cl`: the inhibition entry in test [1] is “inactive”. Besides, the Activity in test [2] and in test [3] was more than 50% each time.
Turning to `O=C(CN1C(=O)S/C(=C/c2ccco2)C1=O)Nc1c(F)cc(Br)cc1F`, in test [1], the inhibition entry is “inactive”. For the same compound, the Activity in test [2] and in test [3] was more than 50% throughout.
As to `O=C(CN1C(=O)S/C(=C/c2ccco2)C1=O)Nc1ccc(Br)c(Br)c1`, the Activity in test [2] and in test [3] was more than 50% throughout.
Consider `Cc1cc(NC(=O)CN2C(=O)S/C(=C/c3ccco3)C2=O)no1`, for which the inhibition result in test [1] was “inactive”. For the same compound, the values for the CC50 in the test on CCRF-CEM, with K562 and in the test with KCL-22 were more than 100 µM, 98.6 µM and more than 100 µM, respectively. Further, the Activity in test [2] and in test [3] was more than 50% each time.
As for `O=C(CN1C(=O)S/C(=C/c2ccco2)C1=O)Nc1nccs1`, the inhibition entry in test [1] was “inactive”. Also, the Activity in test [2] and in test [3] was more than 50% each time.
Regarding `O=C(CN1C(=O)S/C(=C/c2ccco2)C1=O)Nc1ccc(Cl)cc1C(F)(F)F`, in test [1], the inhibition result is “inactive”. The figures for the CC50 with CCRF-CEM, in the test with K562 and in the test with KCL-22 were 79.9 µM, more than 100 µM and more than 100 µM, respectively. In addition, the Activity in test [2] and in test [3] was more than 50% each time.
Consider `O=C(CN1C(=O)S/C(=C/c2ccco2)C1=O)Nc1ccc(F)cc1`, for which the inhibition result in test [1] was “inactive”. Also, the Activity in test [2] and in test [3] was more than 50% in each case.
For the compound `O=C(CN1C(=O)S/C(=C/c2ccco2)C1=O)Nc1ccc(Br)cc1`, the inhibition entry in test [1] was “inactive”. For the same compound, the CC50 with CCRF-CEM was found to be 81 µM; in the test on K562, 94 µM; in the test on KCL-22 it was 98.2 µM. The Activity in test [2] and in test [3] was more than 50% in each case.
As for `O=C(CN1C(=O)S/C(=C/c2ccco2)C1=O)Nc1ccc(Oc2ccccc2)cc1`, the inhibition result in test [1] is “inactive”. Further, the Activity in test [2] and in test [3] was more than 50% in each case.
Consider `O=C(CN1C(=O)S/C(=C/c2ccco2)C1=O)Nc1ccccc1F`, for which the inhibition entry in test [1] was “inactive”. Besides, the Activity in test [2] and in test [3] was more than 50% throughout.
With `O=C(CN1C(=O)S/C(=C/c2ccco2)C1=O)Nc1ccc(F)cc1F`, the inhibition entry in test [1] was “inactive”. The Activity in test [2] and in test [3] was more than 50% each time.
For `Cc1c(NC(=O)CN2C(=O)S/C(=C/c3ccco3)C2=O)c(=O)n(-c2ccccc2)n1C`, the inhibition result in test [1] was “inactive”. For the same compound, the Activity in test [2] and in test [3] was more than 50% throughout.
As for `O=C(CN1C(=O)S/C(=C/c2ccco2)C1=O)Nc1cccc(C(F)(F)F)c1`, the inhibition entry in test [1] is “inactive”. For the same compound, the Activity in test [2] and in test [3] was more than 50% each time.
Consider `O=C(CN1C(=O)S/C(=C/c2ccco2)C1=O)Nc1ccccc1`, for which, in test [1], the inhibition entry was “inactive”. Further, the Activity in test [2] and in test [3] was more than 50% each time.
Consider `O=C(CN1C(=O)S/C(=C/c2ccco2)C1=O)Nc1ccccn1`, for which the inhibition entry in test [1] is “inactive”. Further, the Activity in test [2] and in test [3] was more than 50% throughout.
